Legend:
[1] = system: Mycobacterium avium; assay: Antimycobacterial activity against Mycobacterium avium; assay type: functional
[2] = system: Mycobacterium avium; assay: Antimycobacterial activity against multidrug-resistant Mycobacterium avium 330/88 after 14 days by micromethod; assay type: functional; details: 330/88, 336 h
Procedure, shortened: (§1)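 Micromethod in Sula semisynthetic medium, with compounds added as DMSO solutions at 1000, 500, 250, 125, 62, 32, 16, 8, 4, 2, 1, 0.5, 0.25. Inoculum dilutions: H37Rv 10^-3; M. avium 330/88 10^-5; M. kansasii 235/80 10^-4; M. kansasii 6509/96 10^-5. Incubated at 37 °C, read at 14 and 21 days, and at 7 days for M. kansasii. MIC was the lowest concentration inhibiting growth.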

[3] = Lipophilicity, log P of the compound; assay type: physicochemical; details: octanol/water
[4] = system: Mycobacterium kansasii; assay: Antimycobacterial activity against Mycobacterium kansasii 6509/96 after 21 days by micromethod; assay type: functional; details: 6509/96, 504 h; procedure, shortened: as §1
[5] = system: Mycobacterium avium; assay: Antimycobacterial activity against multidrug-resistant Mycobacterium avium 330/88 after 21 days by micromethod; assay type: functional; details: 330/88, 504 h; procedure, shortened: as §1
[6] = system: Mycobacterium tuberculosis; assay: Antimycobacterial activity against Mycobacterium tuberculosis H37Rv 331/88 after 21 days by micromethod; assay type: functional; details: H37Rv 331/88, 504 h; procedure, shortened: as §1
[7] = system: Mycobacterium tuberculosis; assay: Antimycobacterial activity against Mycobacterium tuberculosis H37Rv 331/88 after 14 days by micromethod; assay type: functional; details: H37Rv 331/88, 336 h; procedure, shortened: as §1
[8] = system: Mycobacterium kansasii; assay: Antimycobacterial activity against Mycobacterium kansasii 235/80 after 14 days by micromethod; assay type: functional; details: 235/80, 336 h; procedure, shortened: as §1
[9] = system: Mycobacterium kansasii; assay: Antimycobacterial activity against Mycobacterium kansasii 235/80 after 21 days by micromethod; assay type: functional; details: 235/80, 504 h; procedure, shortened: as §1
[10] = Selectivity index, ratio of IC50 for human PBMC to MIC for Mycobacterium tuberculosis H37Rv 331/88 after 14 days; assay type: functional
Procedure, shortened: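 SI = PBMC IC50 (MTT cytotoxicity) divided by the MIC against the named M. tuberculosis strain. MIC taken after 14 days of incubation at 37 °C by the micromethod.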

[11] = system: Mycobacterium kansasii; assay: Antimycobacterial activity against Mycobacterium kansasii 6509/96 after 14 days by micromethod; assay type: functional; details: 6509/96, 336 h; procedure, shortened: as §1
[12] = system: Mycobacterium kansasii; assay: Antimycobacterial activity against Mycobacterium kansasii 235/80 after 7 days by micromethod; assay type: functional; details: 235/80, 168 h; procedure, shortened: as §1
[13] = system: PBMC; assay: Cytotoxicity against human PBMC after 24 hrs by MTT assay; assay type: cell-based
Procedure, shortened: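 Human peripheral blood mononuclear cells in RPMI-1640 with 10% fetal calf serum, 2 mM L-glutamine and gentamicin, 37 °C, 5% CO2. Seeded at 1.5–2.0 × 10⁵ cells/well. After 24 h, treated overnight in serum-free medium. Viability by MTT (2 mg/mL, 4 h); formazan dissolved in DMSO; OD540 minus OD620. Cytotoxicity % = [1 − OD treated/OD control] × 100; IC50 from dose-response curves. Four parallels, two independent experiments.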

[14] = system: Mycobacterium kansasii; assay: Antimycobacterial activity against Mycobacterium kansasii; assay type: functional
[15] = system: Mycobacterium kansasii; assay: Antimycobacterial activity against Mycobacterium kansasii 6509/96 after 7 days by micromethod; assay type: functional; details: 6509/96, 168 h; procedure, shortened: as §1
[16] = system: Mycobacterium tuberculosis; assay: Antimycobacterial activity against drug-sensitive Mycobacterium tuberculosis; assay type: functional
[17] = system: Staphylococcus epidermidis; assay: Antibacterial activity against Staphylococcus epidermidis H6966/08 after 48 hrs by broth microdilution method; assay type: functional; details: H6966/08, 48 h
Procedure, shortened: (§2)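 Broth microdilution following […], with twofold compound dilutions in Mueller-Hinton bouillon. Incubated 24 and 48 h at 35 °C in the dark in a humid atmosphere. MIC (IC80) was taken as ≥80% growth reduction versus control, read visually and photometrically.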

[18] = system: Enterococcus sp.; assay: Antibacterial activity against Enterococcus sp. J14365/08 after 24 hrs by broth microdilution method; assay type: functional; details: J14365/08, 24 h; procedure, shortened: as §2
[19] = system: Klebsiella pneumoniae; assay: Antibacterial activity against Klebsiella pneumoniae D11750/08 after 48 hrs by broth microdilution method; assay type: functional; details: D11750/08, 48 h; procedure, shortened: as §2
[20] = system: Staphylococcus aureus; assay: Antibacterial activity against Staphylococcus aureus CCM 4516/08 after 24 hrs by broth microdilution method; assay type: functional; details: CCM 4516/08, 24 h; procedure, shortened: as §2
[21] = system: Trichophyton mentagrophytes; assay: Antifungal activity against Trichophyton mentagrophytes after 24 hrs by broth microdilution method; assay type: functional
[22] = system: Escherichia coli; assay: Antibacterial activity against Escherichia coli CCM 4517 after 48 hrs by broth microdilution method; assay type: functional; details: CCM 4517, 48 h; procedure, shortened: as §2
[23] = system: Nakaseomyces glabratus; assay: Antifungal activity against Candida glabrata 20/I after 48 hrs by broth microdilution method; assay type: functional
[24] = system: Candida tropicalis; assay: Antifungal activity against Candida tropicalis 156 after 24 hrs by broth microdilution method; assay type: functional; details: Candida tropicalis, 156, 24 h
[25] = system: Enterococcus sp.; assay: Antibacterial activity against Enterococcus sp. J14365/08 after 48 hrs by broth microdilution method; assay type: functional; details: J14365/08, 48 h; procedure, shortened: as §2
[26] = system: Pichia kudriavzevii; assay: Antifungal activity against Candida krusei E28 after 48 hrs by broth microdilution method; assay type: functional; details: E28, 48 h
[27] = system: Candida albicans; assay: Antifungal activity against Candida albicans ATCC 44859 after 48 hrs by broth microdilution method; assay type: functional; details: ATCC 44859, 48 h
[28] = system: Aspergillus fumigatus; assay: Antifungal activity against Aspergillus fumigatus 231 after 48 hrs by broth microdilution method; assay type: functional; details: Aspergillus fumigatus, 231, 48 h
[29] = system: Trichophyton mentagrophytes; assay: Antifungal activity against Trichophyton mentagrophytes after 48 hrs by broth microdilution method; assay type: functional
[30] = system: Lichtheimia corymbifera; assay: Antifungal activity against Absidia corymbifera 272 after 48 hrs by broth microdilution method; assay type: functional; details: Lichtheimia corymbifera, 272, 48 h
[31] = system: Candida albicans; assay: Antifungal activity against Candida albicans ATCC 44859 after 24 hrs by broth microdilution method; assay type: functional; details: ATCC 44859, 24 h
[32] = system: Pichia kudriavzevii; assay: Antifungal activity against Candida krusei E28 after 24 hrs by broth microdilution method; assay type: functional; details: E28, 24 h
[33] = system: Staphylococcus aureus; assay: Antibacterial activity against methicillin-resistant Staphylococcus aureus H5996/08 after 48 hrs by broth microdilution method; assay type: functional; details: H5996/08, 48 h; procedure, shortened: as §2
[34] = system: Trichosporon beigelii; assay: Antifungal activity against Trichosporon beigelii 1188 after 48 hrs by broth microdilution method; assay type: functional; details: Trichosporon beigelii, 1188, 48 h
[35] = system: Staphylococcus epidermidis; assay: Antibacterial activity against Staphylococcus epidermidis H6966/08 after 24 hrs by broth microdilution method; assay type: functional; details: H6966/08, 24 h; procedure, shortened: as §2
[36] = system: Klebsiella pneumoniae; assay: Antibacterial activity against Klebsiella pneumoniae D11750/08 after 24 hrs by broth microdilution method; assay type: functional; details: D11750/08, 24 h; procedure, shortened: as §2
[37] = system: Lichtheimia corymbifera; assay: Antifungal activity against Absidia corymbifera 272 after 24 hrs by broth microdilution method; assay type: functional; details: Lichtheimia corymbifera, 272, 24 h
[38] = system: Nakaseomyces glabratus; assay: Antifungal activity against Candida glabrata 20/I after 24 hrs by broth microdilution method; assay type: functional
[39] = system: Candida tropicalis; assay: Antifungal activity against Candida tropicalis 156 after 48 hrs by broth microdilution method; assay type: functional; details: Candida tropicalis, 156, 48 h
[40] = system: Trichosporon beigelii; assay: Antifungal activity against Trichosporon beigelii 1188 after 24 hrs by broth microdilution method; assay type: functional; details: Trichosporon beigelii, 1188, 24 h
[41] = system: Staphylococcus aureus; assay: Antibacterial activity against Staphylococcus aureus CCM 4516/08 after 48 hrs by broth microdilution method; assay type: functional; details: CCM 4516/08, 48 h; procedure, shortened: as §2
[42] = system: Escherichia coli; assay: Antibacterial activity against Escherichia coli CCM 4517 after 24 hrs by broth microdilution method; assay type: functional; details: CCM 4517, 24 h; procedure, shortened: as §2
[43] = system: Aspergillus fumigatus; assay: Antifungal activity against Aspergillus fumigatus 231 after 24 hrs by broth microdilution method; assay type: functional; details: Aspergillus fumigatus, 231, 24 h
[44] = system: Staphylococcus aureus; assay: Antibacterial activity against methicillin-resistant Staphylococcus aureus H5996/08 after 24 hrs by broth microdilution method; assay type: functional; details: H5996/08, 24 h; procedure, shortened: as §2

CC(=O)N[C@@H](Cc1ccccc1)C(=O)Oc1ccc(Cl)cc1C(=O)Nc1ccc(Cl)c(Cl)c1
8 µM: MIC [2] | MIC [5]
4 µM: MIC [4] | MIC [9]
44 µM: IC50 [13]
0.5 µM: MIC [7]
88: Selectivity Index [10]
5.12: logP [3]
2 µM: MIC [8] | MIC [11]
1 µM: MIC [1] | MIC [6] | MIC [12] | MIC [14] | MIC [15] | MIC [16]

CC(=O)N[C@@H](Cc1ccccc1)C(=O)Oc1cc(Cl)ccc1C(=O)Nc1ccc(Cl)c(Cl)c1
8 µM: MIC [2]
1 µM: MIC [1] | MIC [14] | MIC [15] | MIC [16]
62.5 µM: MIC [21]
2 µM: MIC [6] | MIC [7] | MIC [11]
> 125 µM: MIC [17] | MIC [19] | MIC [22] | MIC [23] | MIC [25] | MIC [26] | MIC [27] | MIC [28] | MIC [29] | MIC [30] | MIC [32] | MIC [33] | MIC [34] | MIC [36] | MIC [38] | MIC [39] | MIC [41]
16 µM: MIC [5]
4 µM: MIC [4] | MIC [8] | MIC [9] | MIC [12]
125 µM: MIC [18] | MIC [20] | MIC [24] | MIC [31] | MIC [35] | MIC [37] | MIC [40] | MIC [42] | MIC [43] | MIC [44]
